Results reported in ChEMBL document CHEMBL4406880, “Design, synthesis, and bioactivity of dihydropyrimidine derivatives as kinesin spindle protein inhibitors” (Bioorg Med Chem, 2019).

Legend:
Assay type in all cases: functional
ACHN = test: Growth inhibition of human ACHN cells assessed as cell viability at 0.001 uM incubated for 48 hrs by sulforhodamine B assay relative to control; conditions: read-out: Activity
SN12C = test: Growth inhibition of human SN12C cells assessed as cell viability at 0.1 uM incubated for 48 hrs by sulforhodamine B assay; conditions: read-out: Activity
RXF 393 [1] = test: Growth inhibition of human RXF393 cells assessed as cell viability at 0.001 uM incubated for 48 hrs by sulforhodamine B assay relative to control; conditions: RXF 393, 48 h, read-out: Activity
M14 = test: Growth inhibition of human M14 cells assessed as cell viability at 1 uM incubated for 48 hrs by sulforhodamine B assay; conditions: M14, 48 h, read-out: Activity
MOLT-4 = test: Growth inhibition of human MOLT4 cells assessed as cell viability at 100 uM incubated for 48 hrs by sulforhodamine B assay; conditions: MOLT-4, 48 h, read-out: Activity
RXF 393 [2] = test: Growth inhibition of human RXF393 cells assessed as cell viability at 100 uM incubated for 48 hrs by sulforhodamine B assay; conditions: RXF 393, 48 h, read-out: Activity
MDA-MB-231 = test: Growth inhibition of human MDA-MB-231 cells assessed as cell viability at 100 uM incubated for 48 hrs by sulforhodamine B assay; conditions: MDA-MB-231, 48 h, read-out: Activity
UACC-257 = test: Growth inhibition of human UACC257 cells assessed as cell viability at 1 uM incubated for 48 hrs by sulforhodamine B assay; conditions: UACC-257, 48 h, read-out: Activity
MDA-MB-435 = test: Growth inhibition of human MDA-MB-435 cells assessed as cell viability at 100 uM incubated for 48 hrs by sulforhodamine B assay; conditions: MDA-MB-435, 48 h, read-out: Activity
HOP-92 [3] = test: Growth inhibition of human HOP92 cells assessed as cell viability at 100 uM incubated for 48 hrs by sulforhodamine B assay; conditions: HOP-92, 48 h, read-out: Activity
T47D = test: Growth inhibition of human T47D cells assessed as cell viability at 0.1 uM incubated for 48 hrs by sulforhodamine B assay; conditions: read-out: Activity
NCI-H322M [4] = test: Growth inhibition of human NCI-H322M cells assessed as cell viability at 1 uM incubated for 48 hrs by sulforhodamine B assay; conditions: read-out: Activity
SNB-19 = test: Growth inhibition of human SNB19 cells assessed as cell viability at 0.001 uM incubated for 48 hrs by sulforhodamine B assay relative to control; conditions: SNB-19, 48 h, read-out: Activity
HOP-62 = test: Growth inhibition of human HOP62 cells incubated for 48 hrs by sulforhodamine B assay; conditions: HOP-62, 48 h
Summary of the method: (§1)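 NCI-60 five-dose SRB assay in RPMI 1640 with 5% FBS, 37 °C, 5% CO2. Compound given at five tenfold dilutions, 0.01–100 µM, for 48 h. Adherent cells fixed with TCA, suspension cells with 16% final TCA. Bound SRB read at 515 nm and growth calculated against time-zero and untreated controls. GI50 taken from dose–response curves as the concentration giving a 50% decrease in net cell growth.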

SNB-75 = test: Growth inhibition of human SNB75 cells assessed as cell viability at 100 uM incubated for 48 hrs by sulforhodamine B assay; conditions: SNB-75, 48 h, read-out: Activity
NCI-H322M [5] = test: Growth inhibition of human NCI-H322M cells assessed as cell viability at 0.1 uM incubated for 48 hrs by sulforhodamine B assay; conditions: read-out: Activity
HOP-92 [6] = test: Growth inhibition of human HOP92 cells assessed as cell viability at 0.001 uM incubated for 48 hrs by sulforhodamine B assay relative to control; conditions: HOP-92, 48 h, read-out: Activity
OVCAR-8 = test: Growth inhibition of human OVCAR8 cells assessed as cell viability at 0.001 uM incubated for 48 hrs by sulforhodamine B assay relative to control; conditions: OVCAR-8, 48 h, read-out: Activity
786-0 [7] = test: Growth inhibition of human 786-0 cells assessed as cell viability at 1 uM incubated for 48 hrs by sulforhodamine B assay; conditions: 786-0, 48 h, read-out: Activity
Summary of the method: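 NCI-60 five-dose mode: five tenfold dilutions (0.01, 0.1, 1, 10, 100 µM) are applied for 48 h to cells in RPMI 1640 with 5% FBS at 37 °C. Endpoint is TCA fixation with sulforhodamine B read at 515 nm. % growth comes from the 0 h and control absorbances. GI50 is the concentration giving a 50% reduction in net cell growth.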

LOX IMVI = test: Growth inhibition of human LOXIMVI cells incubated for 48 hrs by sulforhodamine B assay; summary of the method: as §1
A549 = test: Growth inhibition of human A549/ATCC cells assessed as cell viability at 0.001 uM incubated for 48 hrs by sulforhodamine B assay relative to control; conditions: A549, 48 h, read-out: Activity
UACC-62 [8] = test: Growth inhibition of human UACC62 cells assessed as cell viability at 0.001 uM incubated for 48 hrs by sulforhodamine B assay relative to control; conditions: UACC-62, 48 h, read-out: Activity
786-0 [9] = test: Growth inhibition of human 786-0 cells assessed as cell viability at 0.001 uM incubated for 48 hrs by sulforhodamine B assay relative to control; conditions: 786-0, 48 h, read-out: Activity
UACC-62 [10] = test: Growth inhibition of human UACC62 cells incubated for 48 hrs by sulforhodamine B assay; conditions: UACC-62, 48 h
Summary of the method: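 NCI-60 five-dose SRB assay. Cells were exposed for 48 h to tenfold dilutions of 0.01, 0.1, 1, 10 and 100 µM, in RPMI 1640 with 5% FBS. Plates fixed with TCA at the time of drug addition served as the time-zero reference. GI50 is the concentration giving a 50% reduction in net growth. TGI is total growth inhibition. LC50 is a net 50% loss of the initial cells.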

DU-145 = test: Growth inhibition of human DU145 cells assessed as cell viability at 1 uM incubated for 48 hrs by sulforhodamine B assay; conditions: DU-145, 48 h, read-out: Activity
Malme-3M = test: Growth inhibition of human MALME-3M cells assessed as cell viability at 1 uM incubated for 48 hrs by sulforhodamine B assay; conditions: read-out: Activity
NCI-H460 = test: Growth inhibition of human NCI-H460 cells assessed as cell viability at 0.1 uM incubated for 48 hrs by sulforhodamine B assay; conditions: NCI-H460, 48 h, read-out: Activity
[11] = read-out: LC50 (the source's name)
[12] = read-out: pLC50 (the source's name) (converted)

**Q.** What does the source list for `CC1=C(C(=O)OCc2ccccc2)C(c2ccc3c(c2)OCO3)n2c(nc3ccccc32)N1` (racemic)?
**A.** viability at 0.001 µM (ACHN): 99%; viability at 0.1 µM (SN12C): 95%; viability at 0.001 µM (RXF 393 [1]): 92%; viability at 1 µM (M14): 30%; viability at 100 µM (MOLT-4): 33%; viability at 100 µM (RXF 393 [2]): 15%; viability at 100 µM (MDA-MB-231): 49%; viability at 1 µM (UACC-257): 50%; viability at 100 µM (MDA-MB-435): -7%; viability at 100 µM (HOP-92 [3]): 53%; viability at 0.1 µM (T47D): 93%; viability at 1 µM (NCI-H322M [4]): 48%; viability at 0.001 µM (SNB-19): 94%; GI50 (HOP-62; read-out: GI50): 0.78 µM; CC50 (HOP-62; [11]): > 100 µM; TGI (HOP-62; read-out: TGI): > 100 µM; GI50 (HOP-62; read-out: pGI50 (converted)): 0.776 µM; CC50 (HOP-62; [12]): > 100 µM; TGI (HOP-62; read-out: pTGI): > 100 µM; viability at 100 µM (SNB-75): -24%; viability at 0.1 µM (NCI-H322M [5]): 99%; viability at 0.001 µM (HOP-92 [6]): 67%; viability at 0.001 µM (OVCAR-8): 95%; viability at 1 µM (786-0 [7]): 27%; GI50 (LOX IMVI; read-out: GI50): 0.55 µM; LC50 (LOX IMVI; read-out: LC50): > 100 µM; TGI (LOX IMVI; read-out: TGI): > 100 µM; GI50 (LOX IMVI; read-out: pGI50 (converted)): 0.55 µM; LC50 (LOX IMVI; read-out: pLC50 (converted)): > 100 µM; TGI (LOX IMVI; read-out: pTGI): > 100 µM; viability at 0.001 µM (A549): 95%; viability at 0.001 µM (UACC-62 [8]): 90%; viability at 0.001 µM (786-0 [9]): 94%; GI50 (UACC-62 [10]; read-out: GI50): 0.38 µM; CC50 (UACC-62 [10]; [11]): > 100 µM; TGI (UACC-62 [10]; read-out: TGI): > 100 µM; GI50 (UACC-62 [10]; read-out: pGI50 (converted)): 0.38 µM; CC50 (UACC-62 [10]; [12]): > 100 µM; TGI (UACC-62 [10]; read-out: pTGI): > 100 µM; viability at 1 µM (DU-145): 33%; viability at 1 µM (Malme-3M): 30%; viability at 0.1 µM (NCI-H460): 100%
